{"data": "Results gathered from unrelated publications", "target": "Alpha-glucosidase MAL12 (MAL12, Saccharomyces cerevisiae S288c, UniProt P53341)", "effect on": "enzyme activity", "action": "inhibitor", "note": "Compare with care: the assays were run in different laboratories. pIC50: −log10 of the molar value."}
{"Structure (SMILES)": "C[C@H]1CN(C(=O)Nc2ccc(C(F)(F)F)cc2)CCN1c1ccnc(Nc2ccc(C(F)(F)F)cc2)n1", "technique": "absorbance", "pH": "pH 6.9", "pIC50": 5.58}
{"Structure (SMILES)": "CCCCCCCCCCCCCC(=O)OCC(C)(C)CC1=C(O)C(=O)c2ccccc2C1=O", "pIC50": 5.28}
{"Structure (SMILES)": "C[C@H]1CN(C(=O)Nc2ccc(Cl)c(Cl)c2)CCN1c1ccnc(Nc2ccc(Cl)cc2)n1", "technique": "absorbance", "pH": "pH 6.9", "pIC50": 5.74}
{"Structure (SMILES)": "CC1(C)CC(=O)C2=C(C1)n1c(=O)c3ccccc3c(=O)n1C2c1cn(-c2ccccc2)nc1-c1ccc([N+](=O)[O-])cc1 (stereo not drawn)", "technique": "absorbance", "pIC50": 3.54}
{"Structure (SMILES)": "C[C@H]1CN(C(=O)Nc2ccc(C(F)(F)F)cc2)CCN1c1ccnc(Nc2ccccc2O)n1", "technique": "absorbance", "pH": "pH 6.9", "pIC50": 5.29}
{"Structure (SMILES)": "COc1cc(O)c2c(c1)oc(=O)c1c3cc(O)c(O)cc3oc21", "technique": "absorbance", "pIC50": 4.41}
{"Structure (SMILES)": "Nc1c(-c2ccc(Cl)cc2)nc2ncnn2c1-c1cccs1", "technique": "absorbance", "pIC50": 4.08}
{"Structure (SMILES)": "C[C@H]1CN(C(=O)Nc2ccc(C(F)(F)F)cc2)CCN1c1ccnc(Nc2cccc([N+](=O)[O-])c2)n1", "technique": "absorbance", "pH": "pH 6.9", "pIC50": 5.99}
{"Structure (SMILES)": "Nc1c(-c2ccccc2)nc2ncnn2c1-c1ccccc1Cl", "technique": "absorbance", "pIC50": 3.90}
{"Structure (SMILES)": "CC(=O)C1=C(C)n2c(=O)c3ccccc3c(=O)n2C1c1cn(-c2ccccc2)nc1-c1ccc(C)cc1 (stereo not drawn)", "technique": "absorbance", "pIC50": 3.78}
{"Structure (SMILES)": "Cc1ccc(-c2nc3ncnn3c(-c3ccc(Br)cc3)c2N)cc1", "technique": "absorbance", "pIC50": 4.16}
{"Structure (SMILES)": "CC1(C)CC(=O)C2=C(C1)n1c(=O)c3ccccc3c(=O)n1C2c1cn(-c2ccccc2)nc1-c1ccc(Cl)cc1 (stereo not drawn)", "technique": "absorbance", "pIC50": 3.68}
{"Structure (SMILES)": "CCCCCCCCCCCCCCCCCC(=O)OCC(C)(C)CC1=C(O)C(=O)c2ccccc2C1=O", "pIC50": 4.59}
{"Structure (SMILES)": "CC(=O)C1=C(C)n2c(=O)c3ccccc3c(=O)n2C1c1cn(-c2ccccc2)nc1-c1ccc([N+](=O)[O-])cc1 (stereo not drawn)", "technique": "absorbance", "pIC50": 4.06}
{"Structure (SMILES)": "C[C@@H]1CN(C(=O)Nc2ccc(C(F)(F)F)cc2)CCN1c1ccnc(Nc2ccc(Cl)cc2)n1", "technique": "absorbance", "pH": "pH 6.9", "pIC50": 5.46}
